Results on 63 molecules are retold here after ChEMBL document CHEMBL1131117, “Pyrimidine thioethers: a novel class of HIV-1 reverse transcriptase inhibitors with activity against BHAP-resistant HIV” (J Med Chem, 1998).

In test [1] the target is Human immunodeficiency virus type 1 reverse transcriptase (Human immunodeficiency virus 1) (UniProt Q72547). Kind of test: Inhibitory activity against HIV-1 reverse transcriptase (wild type) at 10 uM dose. In short, it runs like this: (§1)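 Recombinant HIV-1 RT homodimers (wild type or P236L mutant) were tested with compound at a single 10 µM concentration and reported as % inhibition. Reactions ran at 28 °C for 10 min and were stopped with 10% trichloroacetic acid. Acid-precipitated product was collected on glass fibre filters and counted for radioactivity.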

The test system of test [2] is Human immunodeficiency virus type 1 reverse transcriptase (Human immunodeficiency virus 1), Q72547 [P236L]. Kind of test: Inhibitory activity against HIV-1 reverse transcriptase (P236L) at 10 uM dose. A digest of the protocol: as §1
Test [3] addresses Human immunodeficiency virus type 1 reverse transcriptase (Human immunodeficiency virus 1, UniProt Q72547). Kind of test: Inhibition of HIV-1 reverse transcriptase (wild type). A digest of the protocol: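 Wild-type HIV-1 RT homodimer run at 28 °C for 10 min. The reaction is stopped with 10% (v/v) trichloroacetic acid, and the acid-precipitated product is collected on glass fiber filters and counted for radioactivity. Compounds are screened as % inhibition at 10 µM, and IC50 values are determined from eight drug concentrations.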

The target of test [4] is Human immunodeficiency virus type 1 reverse transcriptase (Human immunodeficiency virus 1, UniProt Q72547, P236L). Nature of the test: Inhibition of HIV-1 reverse transcriptase (P236L). A digest of the protocol: (§2)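 HIV-1 RT homodimers (wild type or P236L) were assayed by radiolabel incorporation at 28 °C for 10 min and stopped with 10% trichloroacetic acid. Acid-insoluble product was filter-captured and counted. IC50 was derived from inhibition measured at eight drug concentrations.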

In test [5] the test system is MT4. Kind of test: concentration of drug that inhibited p24 production by 90% in infected MT-4 cells against HIV-1MF-DLV. Type of test: functional. The following applies: Homo sapiens.
Test [6] deals with MT4. Nature of the test: concentration of drug that inhibited p24 production by 90% in infected MT-4 cells against HIV-1-WT. Type of test: functional. Conditions: Homo sapiens.
The target in test [7] is Human immunodeficiency virus type 1 reverse transcriptase (Human immunodeficiency virus 1) (UniProt Q72547). Nature of the test: inhibitory activity against HIV-1 reverse transcriptase (wild type) at 10 uM dose (IC50 determined in 8 drug concentrations). A digest of the protocol: as §2
For test [8], the system named is Human immunodeficiency virus type 1 reverse transcriptase (Human immunodeficiency virus 1), Q72547 [P236L]. Nature of the test: inhibitory activity against HIV-1 reverse transcriptase (P236L) at 10 uM dose (IC50 determined in 8 drug concentrations). In short, it runs like this:
as §2

For test [9], the target named is Human immunodeficiency virus type 1 reverse transcriptase (Human immunodeficiency virus 1) (UniProt Q72547). Kind of test: inhibitory activity against HIV-1 reverse transcriptase (wild type) at 10 uM dose. In short, it runs like this: as §1

For orientation: inhibition means the share of the control response that was lost under treatment. In general, IC50 refers to the point on the concentration scale where inhibition reaches its midpoint. Higher therefore signals weaker potency in that assay. What is called IC90 is the concentration at which the effect reaches the 90% level. Higher therefore signals a need for much substance.

Consider `C/C=C/CSc1nc(N)cc(Cl)n1`, for which the inhibition in test [1] is 5%; in test [2], 47%.
Taken in the same sequence, the figures for `CCN(CC)C(=O)CSc1nc(N)cc(Cl)n1` were 14% and 14%.
The corresponding values for `Nc1cc(Cl)nc(SCc2cccc3ccccc23)n1` are 89% and 96%.
Taken in the same sequence, the figures for `Nc1cc(Cl)nc(NCc2ccc3ccccc3c2)n1` were 9% and 17%.
With `COC(=O)/C=C/CSc1nc(N)cc(Cl)n1`, the IC50 is 5250 nM in [3] and 930 nM in [4]. In addition, the results for the inhibition in test [1] and in [2] were 78% and 93%, respectively.
`Clc1cc(NC2CCCCC2)nc(SCc2ccccc2)n1`: the inhibition in test [1] came out at 26%; in test [2] it was 6%.
For the molecule `Nc1cc(Cl)nc(SCc2ccccc2)n1`, the IC50 stood at 6660 nM in test [3] and 1470 nM in test [4].
Take `CCNC(=O)/C=C/CSc1nc(N)cc(Cl)n1`: the inhibition stood at 40% in [1] and 55% in test [2].
The corresponding values for `CCCCCCCCCSc1nc(N)cc(Cl)n1` are 0% and 0%.
As for `Cc1cccc(CSc2nc(N)cc(Cl)n2)c1`, the IC90 in the test on MT4 [5] came to 1760 nM; in the test on MT4 [6], 110 nM. Also, the figures for the IC50 in test [3] and in test [4] were 280 nM and 50 nM, respectively. Besides, the inhibition in test [7] is 96%; in [8], 98%.
Take `Nc1cc(Cl)nc(OCc2ccc3ccccc3c2)n1`: the results for the inhibition in [1] and in test [2] were 63% and 80%, respectively.
As for `Nc1cc(Cl)nc(SCc2cccc(Cl)c2)n1`, in test [2], the inhibition turned out to be 65%.
For `Clc1cc(-n2ccnc2)nc(SCc2ccc3ccccc3c2)n1`, the inhibition in test [1] worked out at 12%; in [2] it was 17%.
As for `Nc1cc(Cl)nc(OCc2cccc3ccccc23)n1`, the inhibition in test [1] stood at 2%; in test [2], 67%.
The corresponding values for `CCOC(=O)c1cc(N)nc(SCc2ccc3ccccc3c2)n1` are 17% and 24%.
The corresponding values for `Clc1cc(Cl)nc(SCc2ccccc2)n1` are 19% and 25%.
Taken in the same sequence, the figures for `CC(=O)Nc1cc(Cl)nc(SCc2ccc3ccccc3c2)n1` were 30% and 53%.
As to `Nc1cc(Cl)nc(SCc2ccc(-c3ccccc3)cc2)n1`, the inhibition in [1] was 8%; in [2], 20%.
`Cc1cc(N)nc(SCc2ccccc2)n1`: the inhibition in [1] is 0%; in [2], 4%.
Molecule `Nc1cc(Cl)nc(SCc2cc(Cl)cc(Cl)c2)n1` displayed an inhibition in [2] of 65%.
Regarding `CCOC(=O)CCSc1nc(N)cc(Cl)n1`, the values for the inhibition in test [1] and in test [2] were 11% and 7%, respectively.
With `Nc1cc(Cl)nc(S(=O)(=O)Cc2cccc(Br)c2)n1`, in [2], the inhibition turned out to be 14%.
Consider `Nc1cc(Cl)nc(SCc2ccc3ccccc3c2)n1`, for which the IC90 in the test with MT4 [5] came to 2760 nM; in the test with MT4 [6] it was 220 nM. For the same molecule, the values for the IC50 in test [3] and in test [4] were 460 nM and 150 nM, respectively. Moreover, the inhibition in [7] was determined as 87%; in [8], 96%.
For `Nc1cc(C(F)(F)F)nc(SCc2ccc3ccccc3c2)n1`, the IC50 in test [3] came to 290 nM; in test [4], 430 nM. In addition, the inhibition in [1] and in test [2] was 94% throughout.
Turning to `Clc1cc(N2CCCCC2)nc(SCc2ccccc2)n1`, the inhibition in test [1] and in test [2] was 47% throughout.
In test [2], `NNc1cc(Cl)nc(SCc2ccccc2)n1` had an inhibition of 31%.
`Clc1cc(N2CCCC2)nc(SCc2ccccc2)n1`: the inhibition is 35% in [1] and 41% in test [2].
Taken in the same sequence, the figures for `CC(C)(C)c1ccc(CSc2nc(N)cc(Cl)n2)cc1` were 37% and 56%.
As for `CCN(CC)C(=O)/C=C/CSc1nc(N)cc(Cl)n1`, the IC90 was determined as 110 nM in the test with MT4 [5] and 20 nM with MT4 [6]. The IC50 in test [3] was determined as 60 nM; in test [4], 50 nM. Moreover, the inhibition in test [7] was found to be 98%; in [8] it was 99%.
With `Nc1cc(Cl)nc([S+]([O-])Cc2ccc3ccccc3c2)n1` (stereo not given), the inhibition was found to be 45% in test [1] and 75% in test [2].
The corresponding values for `Clc1ccnc(SCc2ccc3ccccc3c2)n1` are 61% and 86%.
Consider `Nc1cc(Cl)nc(SCc2cccc(Br)c2)n1`, for which the 90% effect concentration (IC90) in the test with MT4 [5] came out at 4520 nM; in the test on MT4 [6], 350 nM. In addition, the half-maximal inhibitory concentration (IC50) in [3] turned out to be 760 nM; in test [4], 140 nM. Moreover, the inhibition in test [1] came out at 94%; in [2], 97%.
As for `OCCCNc1cc(Cl)nc(SCc2ccccc2)n1`, the inhibition in test [1] is 17%; in [2], 3%.
As to `COC(=O)c1cccc(CSc2nc(N)cc(Cl)n2)c1`, the values for the IC50 in test [3] and in [4] were 330 nM and 230 nM, respectively. The values for the inhibition in [1] and in test [2] were 93% and 94%, respectively.
With `Cc1ccccc1CSc1nc(N)cc(Cl)n1`, the inhibition in [1] was determined as 2%; in test [2], 0%.
As to `CN(C)C(=O)/C=C/CSc1nc(N)cc(Cl)n1`, the values for the IC90 in the test on MT4 [5] and in the test with MT4 [6] were 740 nM and 90 nM, respectively. The figures for the half-maximal inhibitory concentration (IC50) in test [3] and in test [4] were 200 nM and 70 nM, respectively. Also, the inhibition in test [7] and in test [8] was 99% each time.
`COc1ccc(CSc2nc(N)cc(Cl)n2)cc1`: the inhibition came to 25% in test [1] and 63% in test [2].
Regarding `Nc1cc(Cl)nc(SCc2ccc(Cl)c(Cl)c2)n1`, the results for the IC50 in test [3] and in [4] were 490 nM and 62 nM, respectively. Further, the inhibition came to 80% in test [1] and 94% in test [2].
With `Nc1cc(N2CCCC2)nc(SCc2ccccc2)n1`, the inhibition is 3% in test [1] and 0% in test [2].
On to `Nc1cc(Cl)nc(SCCc2ccccc2)n1`, for which the inhibition in [1] amounted to 33%; in test [2], 12%.
Turning to `Nc1cc(Cl)nc(CCc2ccc3ccccc3c2)n1`, in [2], the inhibition stood at 12%.
Still for that read-out and setting: in the case of `Nc1cc(Cl)nc(SCc2cccc(I)c2)n1` it was 89%.
Take `Cc1ccc(CSc2nc(N)cc(Cl)n2)cc1`: the inhibition in [1] came to 3%; in [2], 5%.
`Nc1cc(Cl)nc(SCc2cc(Br)cc(Br)c2)n1`: the inhibition in test [2] is 73%.
Regarding `Nc1cc(Cl)nc(SCc2cccc(F)c2)n1`, in test [2], the inhibition was 79%.
As to `Nc1cc(Cl)nc(SCC2CCCCC2)n1`, the inhibition came out at 37% in test [1] and 13% in test [2].
Take `CC1(C)CCC(C)(C)c2cc(CSc3nc(N)cc(Cl)n3)ccc21`: the figures for the inhibition in test [1] and in test [2] were 7% and 23%, respectively.
Taken in the same sequence, the figures for `Clc1cc(Cl)nc(SCc2ccc3ccccc3c2)n1` were 0% and 23%.
Taken in the same sequence, the figures for `Nc1cc(Cl)nc(SCc2cccc(C(F)(F)F)c2)n1` were 80% and 91%.
Regarding `Nc1cc(Cl)nc(SCC2=Cc3ccccc3CC2)n1`, the inhibition in [1] amounted to 71%; in [2], 87%.
Consider `Nc1ccnc(SCc2ccc3ccccc3c2)n1`, for which the results for the inhibition in [2] and in test [9] were 71% and 50%, respectively.
As for `Nc1cc(Cl)nc(OCc2ccccc2)n1`, the inhibition in test [1] worked out at 1%; in test [2] it was 44%.
As for `Nc1cc(Cl)nc(SCC2=CCCc3ccccc32)n1`, the results for the IC50 in test [3] and in test [4] were 16000 nM and 600 nM, respectively. The results for the inhibition in test [1] and in [2] were 47% and 88%, respectively.
Regarding `Cc1cccc(COc2nc(N)cc(Cl)n2)c1`, the inhibition in test [1] was determined as 25%; in test [2] it was 72%.
The corresponding values for `CCCNc1cc(Cl)nc(SCc2ccccc2)n1` are 14% and 30%.
Taken in the same sequence, the figures for `COC(=O)c1ccc(CSc2nc(N)cc(Cl)n2)cc1` were 6% and 15%.
`Nc1cc(Cl)nc(SC/C=C/c2ccccc2)n1`: the 90% effect concentration (IC90) with MT4 [5] stood at 5050 nM; in the test on MT4 [6], 150 nM. For the same molecule, the 50% inhibitory concentration (IC50) in test [3] amounted to 190 nM; in test [4], 70 nM. For the same molecule, the inhibition in test [1] amounted to 96%; in [2] it was 98%.
For the molecule `Nc1cc(Cl)nc(SCC(=O)O)n1`, the inhibition in test [1] and in test [2] was 0% in each case.
For `Nc1cc(Cl)nc(SCc2ccc3c(c2)OCO3)n1`, the inhibition in test [1] worked out at 82%; in [2] it was 95%.
`N#Cc1cc(N)nc(SCc2ccc3ccccc3c2)n1`: the inhibition in test [1] is 84%; in test [2], 93%.
In test [2], `Clc1cc(-c2ccccc2)nc(SCc2ccc3ccccc3c2)n1` registered an inhibition of 5%.
For `Nc1cc(O)nc(SCc2ccc3ccccc3c2)n1`, the values for the inhibition in [1] and in test [2] were 10% and 4%, respectively.
As to `Nc1cc(Cl)nc([S+]([O-])Cc2cccc(Br)c2)n1` (stereo not given), in test [2], the inhibition amounted to 40%.
